Assay results: publication PMC7336334 (ACS chemical biology, 2020)

What was measured:
MCF-7 cells = assay: In situ probe labeling with in-gel TAMRA fluorescence, MCF-7; assay type: cell-based, human; conditions: 100 μM competitor, 10 μM probe 4, UV irradiation
Outline: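 MCF-7 cells (RPMI 1640, 10% FCS) at 80–90% confluence were washed and put in serum-free medium. They got 10 μM probe for 1 h at 37 °C, with 100 μM competitor, then 1 h of 365 nm UV. Lysis in RIPA plus protease inhibitors. SDS-PAGE, fluorescence scan, SYPRO Ruby loading control.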

DNMT = DNMT inhibition; assay type: biochemical; conditions: Supporting Information Graph SI-1
recombinant GRP94 = assay type: binding; conditions: at 50 μM
recombinant HSP90α = assay type: binding; conditions: at 50 μM
PRMTs = assay: PRMT inhibition; assay type: biochemical; conditions: Supporting Information Graph SI-1
KHMTs = assay: KHMT inhibition; assay type: biochemical; conditions: Supporting Information Graph SI-1
[1] = test system: K-562, KG-1, MOLM-13, and WM-266–4 cells; assay: In situ probe labeling with in-gel TAMRA fluorescence, other cancer cell lines; assay type: cell-based, human; conditions: K-562, KG-1, MOLM-13, WM-266–4 cells, 1 h treatment with 10 μM probe, triplicate
Outline: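 Cell media: K-562 in RPMI 1640 with 10% FCS, KG-1 and MOLM-13 with 20% FCS, WM-266–4 in EMEM with 10% FCS. Cells were treated in serum-free medium, in triplicate, with 10 μM probe, control probe or 1% DMSO for 1 h at 37 °C. UV at 365 nm for 1 h, then RIPA lysis. Click with TAMRA-biotin-azide/CuSO4/TCEP/TBTA, SDS-PAGE, in-gel fluorescence, SYPRO Ruby loading control.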

| Compound | labeling of probe 4 after competition (MCF-7 cells) | activity against DNMT (DNMT) | binding to GRP94 (recombinant GRP94) | binding to HSP90α (recombinant HSP90α) | activity against PRMTs (PRMTs) | activity against KHMTs (KHMTs) | labeling of band at 100 kDa / fluorescent labeling [1] |
| --- | --- | --- | --- | --- | --- | --- | --- |
| COCn1cc(C(=O)NCC[C@H]2O[C@@H](n3cnc4c(N)ncnc43)[C@H](O)[C@@H]2O)c(N)nc1=O [Compound 1, 1-(Methoxymethyl)-N-((5′-deoxyadenosin-5′-yl)methyl)cytosine-5-carboxamide] | completely abolished | inactive | minor binding | no significant binding | inactive | inactive |  |
| Nc1nc(=O)n(COCc2ccccc2)cc1C(=O)NCC[C@H]1O[C@@H](n2cnc3c(N)ncnc32)[C@H](O)[C@@H]1O [Compound 2] | completely abolished | inactive | minor binding | no significant binding | inactive | inactive |  |
| C#CCCCC(=O)Nc1ccc(C(=O)c2ccc(NC(=O)CCCCNC(=O)OC(C)(C)C)cc2)cc1 [Compound 5, N-(4-(4-(5-(Boc-amino)pentanamido)benzoyl)phenyl)hex-5-ynamide] |  |  |  |  |  |  | absence of fluorescent labeling |
